Experimental data: ChEMBL document CHEMBL1154157, “Synthesis, structure and structure-activity relationship analysis of 3-tert-butoxycarbonyl-2-arylthiazolidine-4-carboxylic acid derivatives as potential antibacterial agents” (Eur J Med Chem, 2009)
Values after ≈ are worked out from the molar mass of the structure shown.

Legend:
Format in all cases: functional, organism-based
[1] = system: Escherichia coli; experiment: Antibacterial activity against Escherichia coli ATCC 35218 after 24 hrs by MTT method; conditions: ATCC 35218, 24 h
In short: (§1)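 Broth assay in Mueller-Hinton liquid medium. Compounds dissolved in DMSO (stock 50 μg/mL) and serially diluted into the medium. Inoculum approx. 10^5 cfu/mL, incubated 37 °C for 24 h. Afterwards MTT (2 mg/mL in 0.01 mol/L PBS, pH 7.4) added, 4-5 h at room temperature. Dye extracted with isopropanol containing 5% 1 mol/L HCl for 12 h, OD read at 570 nm. IC50 derived colorimetrically.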

[2] = system: Pseudomonas aeruginosa; experiment: Antibacterial activity against Pseudomonas aeruginosa ATCC 13525 after 24 hrs by MTT method; conditions: ATCC 13525, 24 h; in short: as §1
[3] = system: Bacillus subtilis; experiment: Antibacterial activity against Bacillus subtilis ATCC 6633 after 24 hrs by MTT method; conditions: ATCC 6633, 24 h; in short: as §1
[4] = system: Staphylococcus aureus; experiment: Antibacterial activity against Staphylococcus aureus ATCC 6538 after 24 hrs by MTT method; conditions: ATCC 6538, 24 h; in short: as §1

With `COc1ccc(C2N[C@H](C(=O)O)CS2)cc1` (mixture of isomers) as the compound, how does the IC50 [1] read?
Its IC50 is over 50 µg/mL.

And the IC50 [2]?
The IC50 was over 50 µg/mL.

And the IC50 [3]?
Its IC50 is 12.5 µg/mL.

What about the IC50 [4] of the same compound?
Its IC50 is 25 µg/mL.

Which IC50 [1] does the source give for `CC(C)(C)OC(=O)N1C(c2cc(Cl)ccc2O)SC[C@H]1C(=O)O` (mixture of isomers) here?
Its IC50 is 1.56 µg/mL.

What about the IC50 [2] of the same compound?
The IC50 was 0.39 µg/mL.

And the IC50 [3]?
Its IC50 is 1.56 µg/mL.

What about the IC50 [4] of the same compound?
Its IC50 is 1.56 µg/mL.

Which results are given for `CC(C)(C)OC(=O)N1C(c2cc(F)ccc2O)SC[C@H]1C(=O)O` (mixture of isomers)?
IC50 [1]: 0.78 µg/mL; IC50 [2]: 0.195 µg/mL; IC50 [3]: 0.39 µg/mL; IC50 [4]: 0.39 µg/mL

What does the source list for `CC(C)(C)OC(=O)N1C(c2cc(Br)ccc2O)SC[C@H]1C(=O)O` (mixture of isomers)?
IC50 [1]: 1.56 µg/mL; IC50 [2]: 0.78 µg/mL; IC50 [3]: 1.56 µg/mL; IC50 [4]: 1.56 µg/mL

With `CC1(C)S[C@@H]2[C@H](NC(=O)Cc3ccccc3)C(=O)N2[C@H]1C(=O)O` [PENICILLIN G] as the compound, how does the IC50 [1] read?
The IC50 was 6.25 µg/mL (≈ 18.7 µM).

What about the IC50 [2] of the same compound?
Its IC50 is 6.25 µg/mL (≈ 18.7 µM).

And the IC50 [3]?
Its IC50 is 1.56 µg/mL (≈ 4.67 µM).

And the IC50 [4]?
Its IC50 is 1.56 µg/mL (≈ 4.67 µM).

`NC[C@H]1O[C@H](O[C@H]2[C@H](O)[C@@H](O[C@H]3O[C@H](CO)[C@@H](O)[C@H](N)[C@H]3O)[C@H](N)C[C@@H]2N)[C@H](N)[C@@H](O)[C@@H]1O` [BEKANAMYCIN] was tested. Which IC50 [1] did it give?
The IC50 was 3.12 µg/mL (≈ 6.46 µM).

What about the IC50 [2] of the same compound?
The IC50 was 3.12 µg/mL (≈ 6.46 µM).

And the IC50 [3]?
Its IC50 is 0.39 µg/mL (≈ 0.807 µM).

What about the IC50 [4] of the same compound?
The IC50 was 1.56 µg/mL (≈ 3.23 µM).

`O=C(O)[C@@H]1CSC(c2cc(Br)ccc2O)N1` (mixture of isomers) was tested. Which IC50 [1] did it give?
The IC50 was 25 µg/mL.

What about the IC50 [2] of the same compound?
Its IC50 is 6.25 µg/mL.

And the IC50 [3]?
Its IC50 is 12.5 µg/mL.

And the IC50 [4]?
Its IC50 is 12.5 µg/mL.

What does the source list for `O=C(O)[C@@H]1CSC(c2cc(F)ccc2O)N1` (mixture of isomers)?
IC50 [1]: 12.5 µg/mL; IC50 [2]: 1.56 µg/mL; IC50 [3]: 3.12 µg/mL; IC50 [4]: 6.25 µg/mL

For `O=C(O)[C@@H]1CSC(c2ccccc2)N1` (mixture of isomers), which IC50 [1] is on record?
Its IC50 is 25 µg/mL.

What about the IC50 [2] of the same compound?
The IC50 was over 50 µg/mL.

What about the IC50 [3] of the same compound?
Its IC50 is 3.12 µg/mL.

And the IC50 [4]?
Its IC50 is 12.5 µg/mL.

For `O=C(O)[C@@H]1CSC(c2cc(Br)cc(Br)c2O)N1` (mixture of isomers), which IC50 [1] is on record?
Its IC50 is 12.5 µg/mL.

And the IC50 [2]?
Its IC50 is 25 µg/mL.

What about the IC50 [3] of the same compound?
The IC50 was 12.5 µg/mL.

And the IC50 [4]?
Its IC50 is over 50 µg/mL.

How did the IC50 [1] turn out when `CC(C)(C)OC(=O)N1C(c2cc(C(C)(C)C)c(O)c(C(C)(C)C)c2)SC[C@H]1C(=O)O` (mixture of isomers) was run?
The IC50 was 0.69 µg/mL.

And the IC50 [2]?
Its IC50 is 0.39 µg/mL.

What about the IC50 [3] of the same compound?
The IC50 was 0.39 µg/mL.

What about the IC50 [4] of the same compound?
The IC50 was 1.56 µg/mL.

How did the IC50 [1] turn out when `CC(C)(C)c1cc(C2N[C@H](C(=O)O)CS2)cc(C(C)(C)C)c1O` (mixture of isomers) was run?
Its IC50 is 25 µg/mL.

And the IC50 [2]?
The IC50 was 25 µg/mL.

And the IC50 [3]?
The IC50 was 25 µg/mL.

What about the IC50 [4] of the same compound?
The IC50 was 12.5 µg/mL.

Which results are given for `O=C(O)[C@@H]1CSC(c2cc(Cl)ccc2O)N1` (mixture of isomers)?
IC50 [1]: 12.5 µg/mL; IC50 [2]: 3.12 µg/mL; IC50 [3]: 12.5 µg/mL; IC50 [4]: 6.25 µg/mL

`CC(C)(C)OC(=O)N1C(c2ccccc2)SC[C@H]1C(=O)O` (mixture of isomers) was tested. Which IC50 [1] did it give?
Its IC50 is 0.39 µg/mL.

What about the IC50 [2] of the same compound?
Its IC50 is 0.78 µg/mL.

What about the IC50 [3] of the same compound?
The IC50 was 3.12 µg/mL.

What about the IC50 [4] of the same compound?
The IC50 was 0.78 µg/mL.

For `CC(C)(C)OC(=O)N1C(c2ccc(O)cc2)SC[C@H]1C(=O)O` (mixture of isomers), which IC50 [1] is on record?
Its IC50 is 0.78 µg/mL.

And the IC50 [2]?
Its IC50 is 0.39 µg/mL.

And the IC50 [3]?
Its IC50 is 0.39 µg/mL.

What about the IC50 [4] of the same compound?
Its IC50 is 3.12 µg/mL.

What does the source list for `COc1ccc(C2SC[C@@H](C(=O)O)N2C(=O)OC(C)(C)C)cc1` (mixture of isomers)?
IC50 [1]: 0.78 µg/mL; IC50 [2]: 0.39 µg/mL; IC50 [3]: 3.12 µg/mL; IC50 [4]: 1.56 µg/mL

Which IC50 [1] does the source give for `CC(C)(C)OC(=O)N1C(c2cc(Br)cc(Br)c2O)SC[C@H]1C(=O)O` (mixture of isomers) here?
Its IC50 is 0.78 µg/mL.

What about the IC50 [2] of the same compound?
The IC50 was 0.39 µg/mL.

What about the IC50 [3] of the same compound?
Its IC50 is 3.12 µg/mL.

What about the IC50 [4] of the same compound?
The IC50 was 1.56 µg/mL.

How did the IC50 [1] turn out when `O=C(O)[C@@H]1CSC(c2ccc(O)cc2)N1` (mixture of isomers) was run?
The IC50 was over 50 µg/mL.

What about the IC50 [2] of the same compound?
The IC50 was 25 µg/mL.

And the IC50 [3]?
The IC50 was 25 µg/mL.

And the IC50 [4]?
Its IC50 is over 50 µg/mL.

With `CC(C)(C)OC(=O)N1C(c2ccc(Br)cc2)SC[C@H]1C(=O)O` (mixture of isomers) as the compound, how does the IC50 [1] read?
The IC50 was 0.39 µg/mL.

What about the IC50 [2] of the same compound?
The IC50 was 0.39 µg/mL.

What about the IC50 [3] of the same compound?
Its IC50 is 3.12 µg/mL.

What about the IC50 [4] of the same compound?
Its IC50 is 3.12 µg/mL.
